# Measured values collected from several papers.
# Each line is one published result; the experiments were not run side by side.
# Target: G protein-coupled receptor kinase 4 (GRK4, Homo sapiens, UniProt P32298)
Structure (SMILES),assay,setting,quantity,result
Cn1cncc1[C@@](O)(COc1ccc(C#N)cc1-c1ccc(OC(F)(F)F)cc1)c1ccc(C#N)cc1,"cell-free assay, competition with immobilised ligand",1 µM,remaining binding,56%
Nc1ncc(-c2nc(N3CCOCC3)nc(N3CCOCC3)n2)c(C(F)F)n1,"binding, competition with immobilised ligand",10 µM,remaining binding,74%
O=c1[nH]c2ccccc2n1C1CCN(Cc2ccc(-c3[nH]c4cc5ncnc5cc4nc3-c3ccccc3)cc2)CC1,cell-free assay,0.5 µM,remaining signal,104%
Cn1cc(-c2cccc(N3CCc4c(sc5c4CC(C)(C)C5)C3=O)c2CO)cc(Nc2ccncn2)c1=O,"enzyme activity, inhibitor",1 µM,inhibition,-4%
Cc1nn(C)cc1-c1nc2c(N3CCN(Cc4ccc(Cl)cc4)CC3)c(Cl)cnc2[nH]1,"binding, competition with immobilised ligand",1 µM,remaining binding,41%
N#CC1(c2ccccn2)CCN(Cc2cc(C(=O)O)c(=O)n3ccccc23)CC1,"cell-free assay, competition with immobilised ligand",1 µM,remaining binding,68%
CC(C)(C)c1cc(C=C(C#N)C#N)cc(Br)c1O,"enzyme activity, inhibitor",0.5 µM,remaining activity,101%
Cn1cc(-c2cc(F)cc(N3CCn4c(cc5c4CCCC5)C3=O)c2CO)cc(Nc2ccc(N3CCN(C4COC4)CC3)cn2)c1=O,"enzyme activity, inhibitor",0.1 µM,inhibition,12%
COc1ncccc1-c1cnn2ccc(N3CCN(C(=O)OC(C)C)CC3)nc12,"binding, competition with immobilised ligand",1 µM,remaining binding,70%
